# Assay results from ChEMBL document CHEMBL3853320, “Discovery of Imidazoquinolines as a Novel Class of Potent, Selective, and in Vivo Efficacious Cancer Osaka Thyroid (COT) Kinase Inhibitors” (J Med Chem, 2016).
# Active and inactive are the calls of the source. The rule behind the calls is not given here.
# Columns and labels:
# [1] = Clearance in beagle dog at 0.1 mg/kg, iv or 0.3 mg/kg, po fasted 12 hrs prior to compound administration via cassette dosing and fed 2 hrs post dose; type: ADME, organism-based, Canis lupus familiaris; conditions: in vivo
# Outline: (§1)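 Pharmacokinetics in Beagle dogs, n = 3 per group, after i.v. and p.o. dosing. AUC and Cmax are reported dose-normalized.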
# [2] = Half life in beagle dog liver microsomes at 5 uM preincubated for 3 mins followed by NADPH addition measured after 1 hr by HPLC/MS analysis; type: ADME, Canis lupus familiaris
# [3] = Tmax in wild type Sprague-Dawley rat at 1 mg/kg, iv or 3 mg/kg, po; type: ADME, organism-based; conditions: in vivo
# Outline: (§2)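 Male wild-type Sprague–Dawley rats, n = 3 per group, housed under Swiss animal-welfare conditions (12 h light/dark, 22−24 °C). Each group received separate i.v. and oral doses, with plasma profiles used for PK parameters.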
# [4] = Mean residence time in beagle dog at 0.1 mg/kg, iv or 0.3 mg/kg, po fasted 12 hrs prior to compound administration via cassette dosing and fed 2 hrs post dose; type: ADME, organism-based, Canis lupus familiaris; conditions: in vivo; outline: as §1
# [5] = Dose normalized AUC in wild type Sprague-Dawley rat at 1 mg/kg, iv; type: ADME, organism-based; conditions: in vivo
# Outline: (§3)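 Pharmacokinetics in male Sprague–Dawley rats, n = 3 per group, after i.v. and p.o. dosing. AUC and Cmax are reported dose-normalized.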
# [6] = Equilibrium solubility of the compound at pH 6.8 after 16 hrs by mass spectrometric analysis; type: physicochemical; conditions: buffer
# [7] = target: T1, Mitogen-activated protein kinase kinase kinase 8 (Homo sapiens, UniProt P41279); experiment: Inhibition of COT in LPS-stimulated human whole blood assessed as reduction in TNFalpha release incubated for 30 mins followed by stimulation with LPS for 3 hrs by HTRF assay; type: tissue-based
# Outline: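 Human whole blood was stimulated with LPS, and TNFα release was measured as IC50.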
# [8] = Dose normalized Cmax in beagle dog at 0.1 mg/kg, iv or 0.3 mg/kg, po fasted 12 hrs prior to compound administration via cassette dosing and fed 2 hrs post dose; type: ADME, organism-based, Canis lupus familiaris; conditions: in vivo; outline: as §1
# [9] = Dose normalized Cmax in wild type Sprague-Dawley rat at 1 mg/kg, iv or 3 mg/kg, po; type: ADME, organism-based; conditions: in vivo; outline: as §3
# [10] = Metabolic stability in bile-duct cannulated Sprague-Dawley rat assessed as parent compound remaining in kidney at 3 mg/kg, iv measured over 8 hrs post dose; type: ADME, organism-based; conditions: read-out: Stability
# Outline: (§4)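 Bile-duct cannulated rats dosed in vivo. Parent and metabolites in each matrix were expressed as relative peak areas of the drug-related components detected, at the stated sampling time or collection period post dose.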
# [11] = Protein binding in human plasma at 5 uM after 4 hrs by rapid equilibrium dialysis method; type: ADME, cell-free; conditions: read-out: PPB (converted)
# [12] = Metabolic stability in bile-duct cannulated Sprague-Dawley rat assessed as parent compound remaining in liver at 3 mg/kg, iv measured over 8 hrs post dose; type: ADME, organism-based; conditions: read-out: Stability; outline: as §4
# [13] = Terminal elimination half life in wild type Sprague-Dawley rat at 1 mg/kg, iv or 3 mg/kg, po; type: ADME, organism-based; conditions: in vivo, read-out: beta t1/2 (converted); outline: as §2
# [14] = Equilibrium solubility of the compound at pH 4 after 16 hrs by mass spectrometric analysis; type: physicochemical; conditions: buffer
# [15] = Mean residence time in wild type Sprague-Dawley rat at 1 mg/kg, iv or 3 mg/kg, po; type: ADME, organism-based; conditions: in vivo; outline: as §3
# [16] = Terminal elimination half life in beagle dog at 0.1 mg/kg, iv or 0.3 mg/kg, po fasted 12 hrs prior to compound administration via cassette dosing and fed 2 hrs post dose; type: ADME, organism-based, Canis lupus familiaris; conditions: in vivo, read-out: beta t1/2 (converted)
# Outline: (§5)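 Beagle dogs, n = 3 per group, dosed i.v. and orally. PK parameters were derived from blood/plasma profiles, with exposure values dose-normalized.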
# [17] = Dose normalized AUC in beagle dog at 0.3 mg/kg, po fasted 12 hrs prior to compound administration via cassette dosing and fed 2 hrs post dose; type: ADME, organism-based, Canis lupus familiaris; conditions: in vivo; outline: as §1
# [18] = AUC (0 to 10.5 hrs) in MSU-induced beagle dog acute synovitis model at 5 mg/kg; type: ADME, organism-based, Canis lupus familiaris; design: time < 10.5 hr, dose 5 mg/kg; conditions: in vivo
# Outline: (§6)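 Dog uric acid-induced acute synovitis model. Groups were vehicle, the test article at 5 or 15 mg/kg, and meloxicam at 0.2 mg/kg as positive control. Exposure is reported as AUC over 0–10.5 h.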
# [19] = target: T1, Mitogen-activated protein kinase kinase kinase 8; experiment: Inhibition of human COT (66 to 395 residues) expressed in Sf21 cells using 5-Fluo-Ahx-AGAGSGQLIDSNleANSFVGTR-NH2 as substrate after 60 mins by caliper microfluidic mobility shift assay
# [20] = Half life in wild type Sprague-Dawley rat liver S9 fraction at 1 uM in absence of NADPH by HPLC/MS analysis
# [21] = Half life in beagle dog liver S9 fraction at 1 uM in absence of NADPH by HPLC/MS analysis
# [22] = target: T1, Mitogen-activated protein kinase kinase kinase 8; experiment: Inhibition of COT in LPS-stimulated human PBMC assessed as reduction in TNFalpha release incubated for 1 hr followed by stimulation with LPS for 4 hrs by HTRF assay
# Outline: (§7)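 Primary human PBMCs were stimulated with LPS. Read-outs were pERK, TNFα release, or p65 phosphorylation, each reported as IC50.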
# [23] = Clearance in wild type Sprague-Dawley rat at 1 mg/kg, iv or 3 mg/kg, po; type: ADME, organism-based; conditions: in vivo; outline: as §3
# [24] = Oral bioavailability in beagle dog at 0.3 mg/kg fasted 12 hrs prior to compound administration via cassette dosing and fed 2 hrs post dose; type: ADME, organism-based, Canis lupus familiaris; conditions: in vivo; outline: as §5
# [25] = Dose normalized AUC in wild type Sprague-Dawley rat at 3 mg/kg, po; type: ADME, organism-based; conditions: in vivo; outline: as §3
# [26] = target: T1, Mitogen-activated protein kinase kinase kinase 8; experiment: Inhibition of COT in LPS-stimulated human PBMC assessed as reduction in ERK1/2 phosphorylation incubated for 60 mins followed by LPS stimulation for 12 mins by flow cytometric analysis; outline: as §7
# [27] = AUC (0 to 10.5 hrs) in MSU-induced beagle dog acute synovitis model at 15 mg/kg; type: ADME, organism-based, Canis lupus familiaris; design: time < 10.5 hr, dose 15 mg/kg; conditions: in vivo; outline: as §6
# [28] = Octanol-water partition coefficient, log P of the compound by shake-flask method; type: physicochemical
# [29] = Oral bioavailability in wild type Sprague-Dawley rat at 3 mg/kg; type: ADME, organism-based; conditions: in vivo; outline: as §2
# Canis familiaris = experiment: Antiinflammatory activity in MSU-induced beagle dog acute synovitis model assessed as prevention of inflammation-driven lameness at 15 mg/kg, administered once a week 3 hrs post MSU injection measured after 6 hrs post last dose; type: functional, organism-based; conditions: Canis lupus familiaris
# Outline: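 Lameness was induced in dogs by uric acid injection into the joint. Treatment was vehicle, test article at 5 or 15 mg/kg, or meloxicam 0.2 mg/kg. Vertical peak force of the affected limb was measured on a force plate while trotting. The read-out was the time after treatment for that force to recover to 60% of the value measured before lameness.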
# [30] = Dose normalized AUC in beagle dog at 0.1 mg/kg, iv fasted 12 hrs prior to compound administration via cassette dosing and fed 2 hrs post dose; type: ADME, organism-based, Canis lupus familiaris; conditions: in vivo; outline: as §1
# [31] = Antiinflammatory activity in human PBMC assessed as inhibition of uric acid induced-IL-1beta formation stimulated with MSU crystals after 3 hrs in presence of ATP; type: functional, cell-based
# [32] = Half life in wild type Sprague-Dawley rat liver microsomes at 5 uM preincubated for 3 mins followed by NADPH addition measured after 1 hr by HPLC/MS analysis; type: ADME
# [33] = Equilibrium solubility of the compound at pH 1 after 16 hrs by mass spectrometric analysis; type: physicochemical; conditions: buffer, pH 1, 16 h
# [34] = Drug metabolism in human liver S9 fraction assessed as 1-(2-(1-morpholinopropan-2-ylamino)benzo[d]thiazol-6-yl)-8-(pyridin-4-yl)-1H-imidazo[4,5-c][1,7]naphthyridin-4(5H)-one metabolite formation in presence of aldehyde oxidase inhibitor raloxifene; type: ADME, subcellular
# Outline: (§8)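 M1 formation was measured in liver S9 incubations with no NADPH added, in the presence of the aldehyde oxidase inhibitor raloxifene. The rat S9 fraction received 10 μM raloxifene. The human S9 fraction was tested at two raloxifene concentrations.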
# [35] = Drug metabolism in Sprague-Dawley rat liver S9 fraction assessed as 1-(2-(1-morpholinopropan-2-ylamino)benzo[d]thiazol-6-yl)-8-(pyridin-4-yl)-1H-imidazo[4,5-c][1,7]naphthyridin-4(5H)-one metabolite formation in presence of aldehyde oxidase inhibitor raloxifene at 10 uM; type: ADME, subcellular; conditions: s9, 10 µM; outline: as §8
# T1 sequence (P41279 whole entry): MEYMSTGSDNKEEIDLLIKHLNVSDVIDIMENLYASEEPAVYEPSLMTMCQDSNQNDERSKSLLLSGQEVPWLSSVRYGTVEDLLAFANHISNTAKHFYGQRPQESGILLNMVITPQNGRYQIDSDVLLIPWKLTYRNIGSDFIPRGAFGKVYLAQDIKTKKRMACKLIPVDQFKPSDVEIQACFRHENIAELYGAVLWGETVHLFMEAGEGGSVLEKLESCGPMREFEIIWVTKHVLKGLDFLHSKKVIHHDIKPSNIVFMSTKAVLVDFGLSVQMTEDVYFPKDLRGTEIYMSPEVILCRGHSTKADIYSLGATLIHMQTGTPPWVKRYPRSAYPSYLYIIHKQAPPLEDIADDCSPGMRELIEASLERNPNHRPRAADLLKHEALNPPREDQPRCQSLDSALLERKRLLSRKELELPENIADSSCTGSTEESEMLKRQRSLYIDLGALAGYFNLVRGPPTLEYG
compound,measurement,setting,value
CC(CN1CCOCC1)Nc1ccc2cc(-n3cnc4cnc5cnc(-c6ccncc6)cc5c43)ccc2n1 (racemic),clearance,[1],25 mL/min/kg
same,half-life at 5 µM,[2],0.167 h
same,Tmax,[3],0.3 h
same,MRT,[4],2.4 h
same,AUC/dose,[5],119 nmol·h
same,solubility thermodynamic at 16 h,[6],136 µM
same,IC50,[7],200 nM
same,Cmax/dose,[8],61 nM
same,Cmax/dose,[9],12 nM
same,remaining at 8 h,[10],22%
same,"fraction unbound at 4 h, 5 µM",[11],0.03
same,remaining at 8 h,[12],28%
same,half-life,[13],2.1 h
same,solubility thermodynamic at 16 h,[14],> 1000 µM
same,MRT,[15],1.2 h
same,half-life,[16],3.2 h
same,AUC/dose,[17],957 nmol·h
same,AUC,[18],2057 nmol·h
same,IC50,[19],6 nM
same,half-life at 1 µM,[20],< 5 min
same,half-life at 1 µM,[21],> 2 h
same,IC50,[22],60 nM
same,clearance,[23],277 mL/min/kg
same,bioavailability,[24],61%
same,AUC/dose,[25],31 nmol·h
same,IC50,[26],60 nM
same,AUC,[27],4575 nmol·h
same,logP,[28],3.3
same,bioavailability,[29],26%
same,Activity,Canis familiaris,Active
same,AUC/dose,[30],1570 nmol·h
same,IC50,[31],200 nM
same,half-life at 5 µM,[32],3 min
c1ccc(-c2cc3c(cn2)ncc2ncn(-c4ccc5nc(NCCN6CCOCC6)sc5c4)c23)cc1,solubility,[33],Soluble
same,solubility thermodynamic at 16 h,[6],< 4 µM
same,IC50,[7],2500 nM
same,"fraction unbound at 4 h, 5 µM",[11],< 0.01
same,solubility thermodynamic at 16 h,[14],> 1000 µM
same,IC50,[19],16 nM
same,IC50,[22],270 nM
same,IC50,[26],280 nM
same,logP,[28],4.6
O=C(c1ccc(OCCN2CCCCC2)cc1)c1c(-c2ccc(O)cc2)sc2cc(O)ccc12 [RALOXIFENE],Drug metabolism,[34],Metabolite_Notdetected
same,Drug metabolism,[35],Metabolite_Detected
